“Also recorded” adds a separate entry of the source. Where two headings read alike, the source gives them in different places.
Experiments:
TEAD‒YAP interaction [1] = molecular target: T1, TEAD‒YAP interaction (Homo sapiens, UniProt Q99594); conditions: FP assay; cited from earlier work
TEAD3 [2] = molecular target: T2, TEAD3 (Homo sapiens, UniProt Q99594); test: cellular thermal shift assay; type: cell-based; conditions: HEK293T cells, 50 μmol/L, 6 h
How it was run: (§1)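 HEK293T transfected with N-terminal 3×FLAG-tagged TEAD1–4, then given 50 μmol/L test compound or DMSO, 37 °C, 6 h. Cells trypsinised, PBS-washed, resuspended in PBS with protease inhibitor. Aliquots heated 3 min at set temperatures, then 3 min at room temperature. Three freeze–thaw cycles (liquid nitrogen/RT water), spin 20,000×g, 30 min, 4 °C. Soluble fraction immunoblotted for FLAG, with GAPDH.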
Target sequence in this assay (Q99594 whole entry): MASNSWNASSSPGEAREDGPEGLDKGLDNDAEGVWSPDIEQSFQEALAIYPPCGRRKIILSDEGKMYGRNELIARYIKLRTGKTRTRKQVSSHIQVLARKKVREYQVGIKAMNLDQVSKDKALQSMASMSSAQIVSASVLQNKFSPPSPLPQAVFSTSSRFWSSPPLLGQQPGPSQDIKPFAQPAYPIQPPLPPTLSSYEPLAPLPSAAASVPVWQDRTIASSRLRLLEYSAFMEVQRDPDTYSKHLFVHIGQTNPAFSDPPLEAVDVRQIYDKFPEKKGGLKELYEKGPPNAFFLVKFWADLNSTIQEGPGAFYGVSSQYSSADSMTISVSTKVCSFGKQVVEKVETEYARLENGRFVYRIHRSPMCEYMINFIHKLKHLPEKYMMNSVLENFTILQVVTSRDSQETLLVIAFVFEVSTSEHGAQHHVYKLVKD

TEAD3-YBD C371A mutant = TEAD3-YBD C371A mutant (Homo sapiens, UniProt Q99594, C368A); test: protein thermal shift assay; type: binding; conditions: DSF
TEAD3-YBD C371A mutant, sequence (Q99594 219-435 C368A): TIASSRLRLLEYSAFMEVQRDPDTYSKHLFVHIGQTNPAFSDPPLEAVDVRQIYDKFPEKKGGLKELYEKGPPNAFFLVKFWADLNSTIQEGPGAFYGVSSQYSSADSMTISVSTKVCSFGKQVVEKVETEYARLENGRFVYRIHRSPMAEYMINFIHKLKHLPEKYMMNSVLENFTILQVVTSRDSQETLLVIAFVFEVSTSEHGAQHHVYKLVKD
How it was run: (§2)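 Differential scanning fluorimetry. 5 μmol/L purified wild-type or mutant protein with 5× SYPRO Orange, in 20 mmol/L HEPES pH 8.5, 100 mmol/L NaCl, 2.5% DMSO, with or without test compound. Ramped 25–95 °C on a real-time PCR instrument, ROX filter. Tm calculated from raw fluorescence data.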

TEAD1 [3] = molecular target: T3, TEAD1 (Homo sapiens, UniProt P28347); test: intact protein mass spectrometry, TEAD1; type: binding; conditions: excessive compound, 24 h at 4 °C
How it was run: (§3)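 Intact-mass LC/MS. Protein diluted to 1 mg/mL in water with 0.1% formic acid; 2 μg injected. Separated on a PLRP-S column with a 15-min water/acetonitrile (0.1% formic acid) gradient at 0.300 mL/min. Analysed on an Orbitrap Fusion with HESI source (capillary 350 °C, 3.5 kV).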
Target sequence in this assay (P28347 209-426): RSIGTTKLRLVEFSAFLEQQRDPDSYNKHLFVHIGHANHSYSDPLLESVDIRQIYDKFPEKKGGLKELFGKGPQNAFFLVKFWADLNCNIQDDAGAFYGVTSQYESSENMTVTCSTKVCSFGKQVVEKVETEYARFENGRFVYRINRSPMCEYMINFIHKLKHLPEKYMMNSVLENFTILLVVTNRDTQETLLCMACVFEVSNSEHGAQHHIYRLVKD

TEAD1-YBD C359A mutant = TEAD1-YBD C359A mutant (Homo sapiens, UniProt P28347, C359A); test: protein thermal shift assay; type: binding; conditions: DSF
TEAD1-YBD C359A mutant, sequence (P28347 209-426 C359A): as the sequence (P28347 209-426) above, with C151A counted along it

TEAD3 [4] = molecular target: T2, TEAD3; test: intact protein mass spectrometry, TEAD3; type: binding; conditions: excessive compound, 24 h at 4 °C
How it was run: as §3
Target sequence in this assay (Q99594 219-435): as the sequence (Q99594 219-435 C368A) above, with A150C counted along it

juvenile zebrafish = test: proportional growth of juvenile zebrafish; type: in vivo; conditions: 2-month-old juveniles, 0.25 μmol/L in water, 14 days
How it was run: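 AB wild-type zebrafish, 2 months old, both sexes equally, 10 per dish in 30 mL sterilised facility water. Water held 0.25 μmol/L test compound (final) or matching DMSO dilution for 14 days, aerated, refreshed daily; fed twice daily. Fish imaged by stereomicroscope from day 0. Fin length taken from fin base to line joining lobe tips; body length from jaw tip to caudal fin base.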

TEAD4 = TEAD4 (Homo sapiens, UniProt Q15561); test: gel-based ABPP in vitro palmitoylation assay, TEAD4; type: biochemical; conditions: gel-based ABPP selectivity profiling
TEAD4, sequence (Q15561 217-434): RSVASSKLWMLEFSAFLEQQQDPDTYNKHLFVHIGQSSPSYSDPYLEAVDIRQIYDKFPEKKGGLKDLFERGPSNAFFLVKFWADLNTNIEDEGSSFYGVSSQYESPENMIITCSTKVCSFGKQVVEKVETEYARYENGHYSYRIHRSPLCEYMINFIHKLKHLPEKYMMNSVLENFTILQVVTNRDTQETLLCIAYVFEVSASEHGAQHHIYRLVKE
How it was run: (§4)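 Protein incubated with varying test compound concentrations, 37 °C, 2 h; flufenamic acid as positive control. Then 2.5 μmol/L palmitoyl-CoA on ice, click reaction at RT. Quenched in SDS buffer with 30 mmol/L EDTA, 95 °C, 5 min. Read by Western blot with densitometry; biological triplicates, mean ± SD.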

TEAD‒YAP interaction [5] = molecular target: T1, TEAD‒YAP interaction; test: fluorescence polarization assay with FITC-labeled YAP peptide; type: binding; conditions: FP assay, FITC-YAP(61-100), TEAD3 protein
How it was run: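 Then 30 nmol/L FITC-YAP(61–100) added for 30 min at room temperature. Polarisation read at ex 480/em 520 nm. Unlabelled synthetic YAP peptide as positive control; triplicates.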

[6] = molecular target: TEAD3-YBD recombinant protein (Homo sapiens, UniProt Q99594); test: gel-based ABPP in vitro palmitoylation assay, TEAD3; type: biochemical; conditions: for inhibition of TEAD3 palmitoylation: click-based ABPP assay
TEAD3-YBD recombinant protein, sequence (Q99594 219-435): as the sequence (Q99594 219-435 C368A) above, with A150C counted along it
How it was run: as §4

TEAD2 = TEAD2 (Homo sapiens, UniProt Q15562); test: gel-based ABPP in vitro palmitoylation assay, TEAD2; type: biochemical; conditions: gel-based ABPP selectivity profiling
TEAD2, sequence (Q15562 217-447): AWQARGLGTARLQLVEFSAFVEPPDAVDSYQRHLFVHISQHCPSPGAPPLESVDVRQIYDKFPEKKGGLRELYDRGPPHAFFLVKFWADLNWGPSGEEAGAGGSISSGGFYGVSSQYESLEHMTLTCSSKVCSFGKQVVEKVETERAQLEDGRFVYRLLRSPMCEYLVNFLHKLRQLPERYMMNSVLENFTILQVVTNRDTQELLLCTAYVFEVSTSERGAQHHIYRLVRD
How it was run: as §4

TEAD1 [7] = molecular target: T3, TEAD1; test: cellular thermal shift assay; type: cell-based; conditions: HEK293T cells, 50 μmol/L, 6 h
How it was run: as §1
Target sequence in this assay (P28347 whole entry, the tested form may be a part): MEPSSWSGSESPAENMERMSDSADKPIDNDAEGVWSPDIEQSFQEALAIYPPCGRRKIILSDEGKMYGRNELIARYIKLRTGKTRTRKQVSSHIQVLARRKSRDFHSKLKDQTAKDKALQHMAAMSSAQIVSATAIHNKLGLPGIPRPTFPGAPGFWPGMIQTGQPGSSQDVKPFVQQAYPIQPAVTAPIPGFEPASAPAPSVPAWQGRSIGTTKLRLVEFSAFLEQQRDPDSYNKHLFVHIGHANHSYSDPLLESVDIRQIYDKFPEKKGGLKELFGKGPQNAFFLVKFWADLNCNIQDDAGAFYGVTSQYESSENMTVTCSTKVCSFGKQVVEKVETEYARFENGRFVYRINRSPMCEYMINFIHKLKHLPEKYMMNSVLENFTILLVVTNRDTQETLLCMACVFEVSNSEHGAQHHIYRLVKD

wild-type TEAD3-YBD = wild-type TEAD3-YBD (Homo sapiens, UniProt Q99594); test: protein thermal shift assay; type: binding; conditions: DSF
wild-type TEAD3-YBD, sequence (Q99594 219-435): as the sequence (Q99594 219-435 C368A) above, with A150C counted along it
How it was run: as §2

[8] = tested on: TOP Flash beta-catenin reporter system; test: TOPFlash beta-catenin reporter assay; type: cell-based; conditions: HEK293T cells
How it was run: (§5)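 HEK293T seeded at 2 × 10^5/well. Transfected with 200 ng 8xGTIIC-Luc TEAD reporter or TOPFlash β-catenin reporter, plus 20 ng pGL4.75 Renilla as internal control. Cells then exposed to various concentrations of test compound or DMSO. Firefly and Renilla signals measured by dual-luciferase assay.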

TEAD1 C359S = TEAD1 C359S (Homo sapiens, UniProt P28347, C359S); test: protein thermal shift assay; type: binding; conditions: DSF
TEAD1 C359S, sequence (P28347 209-426 C359S): as the sequence (P28347 209-426) above, with C151S counted along it
How it was run: as §2

[9] = tested on: 8xGTIIC-Luc TEADs reporter; test: TEAD luciferase reporter assay; type: cell-based; conditions: HEK293T cells, compared with DC-TEADin1072-N1
How it was run: as §5

widetype TEAD1 = widetype TEAD1 (Homo sapiens, UniProt P28347); test: protein thermal shift assay; type: binding; conditions: DSF
widetype TEAD1, sequence (P28347 209-426): as the sequence (P28347 209-426) above
How it was run: as §2

TEAD1-YBD = TEAD1-YBD (Homo sapiens, UniProt P28347); test: gel-based ABPP in vitro palmitoylation assay, TEAD1; type: biochemical; conditions: gel-based ABPP selectivity profiling
TEAD1-YBD, sequence (P28347 209-426): as above
How it was run: as §4

[10] = molecular target: TEAD3 Y223 mutated to phenylalanine (Homo sapiens, UniProt Q99594, Y230F); test: gel-based ABPP assay, TEAD3 Y223F mutant; type: biochemical
TEAD3 Y223 mutated to phenylalanine, sequence (Q99594 219-435 Y230F): as the sequence (Q99594 219-435 C368A) above, with Y12F, A150C counted along it
How it was run: as §4

GAL4-TEAD3 = GAL4-TEAD3 (Homo sapiens, UniProt Q99594); test: GAL4-Luc reporter assay, GAL4-TEAD3; type: cell-based
GAL4-TEAD3, sequence (Q99594 2-435): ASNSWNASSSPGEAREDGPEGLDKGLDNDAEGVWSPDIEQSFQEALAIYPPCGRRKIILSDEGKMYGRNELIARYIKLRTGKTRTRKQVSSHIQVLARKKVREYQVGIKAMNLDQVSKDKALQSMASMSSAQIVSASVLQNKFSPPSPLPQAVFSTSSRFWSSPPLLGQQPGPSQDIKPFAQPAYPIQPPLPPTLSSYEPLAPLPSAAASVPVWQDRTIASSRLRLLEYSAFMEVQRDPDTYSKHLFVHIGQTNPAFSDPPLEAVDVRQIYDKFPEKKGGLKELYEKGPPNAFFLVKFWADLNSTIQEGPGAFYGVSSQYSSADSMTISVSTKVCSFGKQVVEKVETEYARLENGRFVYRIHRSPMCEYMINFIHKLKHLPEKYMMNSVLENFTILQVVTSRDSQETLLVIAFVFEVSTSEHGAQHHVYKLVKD
GAL4-TEAD3, sequence (P46937 whole entry partner, the tested form may be a part): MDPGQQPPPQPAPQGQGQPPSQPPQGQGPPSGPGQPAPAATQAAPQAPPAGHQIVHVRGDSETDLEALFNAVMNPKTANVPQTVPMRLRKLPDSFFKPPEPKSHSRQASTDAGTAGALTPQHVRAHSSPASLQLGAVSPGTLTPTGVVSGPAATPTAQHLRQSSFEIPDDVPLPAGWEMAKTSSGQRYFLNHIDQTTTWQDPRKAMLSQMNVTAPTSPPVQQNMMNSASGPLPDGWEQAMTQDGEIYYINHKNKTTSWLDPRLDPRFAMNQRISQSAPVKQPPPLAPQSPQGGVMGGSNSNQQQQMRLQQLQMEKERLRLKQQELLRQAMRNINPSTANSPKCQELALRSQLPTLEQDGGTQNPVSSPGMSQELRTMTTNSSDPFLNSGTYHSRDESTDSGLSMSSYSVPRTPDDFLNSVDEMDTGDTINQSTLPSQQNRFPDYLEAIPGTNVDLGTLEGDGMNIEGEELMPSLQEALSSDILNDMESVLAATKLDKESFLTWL
How it was run: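 HEK293T cells (DMEM, 10% FBS, 1% penicillin/streptomycin) co-transfected with a GAL4-Luc reporter (secreted luciferase, 9×GAL4 binding elements), a GAL4-DBD-fused TEAD1, TEAD2, TEAD3 or TEAD4 expression vector, and a YAP-expressing plasmid. Test compound at the specified concentration, 37 °C, 12 h; luciferase signal read on a plate reader. Mean of three technical replicates.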

T1 sequence (Q99594 219-435): as the sequence (Q99594 219-435 C368A) above, with A150C counted along it
T1 sequence (P46937 61-100 partner limits assumed): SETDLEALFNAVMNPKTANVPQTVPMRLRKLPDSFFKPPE

Row | ectopic or tumorous growth (juvenile zebrafish) | inhibition of TEAD4 palmitoylation (TEAD4) | inhibition of TEAD2 palmitoylation (TEAD2) | inhibition of TEAD3 palmitoylation [6] | Structure (SMILES) | thermal stability / soluble fraction of TEAD3 in intact cells (TEAD3 [2]) | effect on thermal stability of TEAD3 C371A mutant (TEAD3-YBD C371A mutant) | body growth rate (juvenile zebrafish; vs DMSO) | body length (juvenile zebrafish; vs DMSO) | growth rate of the caudal fin (juvenile zebrafish; vs DMSO) | also measured
1 | No obvious ectopic or tumorous growth | sparing | sparing |  | C=CC(=O)N1CCC(CCOc2ccccc2)CC1 [DC-TEADin1072, 1-(4-(2-Phenoxyethyl)piperidin-1-yl)prop-2-en-1-one] | increase the thermal stability | significantly abolished the compound effect | decreased significantly; also recorded: reduction | nearly significantly different | reduced; also recorded: reduction | difference in mass of TEAD1 protein after incubation (TEAD1 [3]): +259.5 Da; effect on thermal stability of TEAD1-YBD C359A mutant (TEAD1-YBD C359A mutant): significantly abolished the compound effect; difference in mass of TEAD3 protein after incubation (TEAD3 [4]): +259.5 Da; tail (caudal fin) length (juvenile zebrafish; vs DMSO): no differences; effect on TEAD‒YAP interaction (TEAD‒YAP interaction [5]): minimal effect; IC50 [6]: 0.58 ± 0.12 µM; thermal stability of TEAD1 in intact cells (TEAD1 [7]): increase the thermal stability
2 | no ectopic or tumorous growth | sparing | sparing | potent inhibition | C=CC(=O)N1CCCN(CCCOCc2ccccc2)C1 [DC-TEAD3in03, 1-(3-(3-(Benzyloxy)propyl)tetrahydropyrimidin-1(2H)-yl)prop-2-en-1-one] | increased the soluble fraction; also recorded: significantly increases the content of TEAD3 soluble contents | minimal effect | did not observe a significant difference | did not observe a significant difference | reduced the growth rate; also recorded: selective reduction | effect on thermal stability of TEAD3 protein (wild-type TEAD3-YBD): significantly improved; effect on TOP Flash beta-catenin reporter [8]: minimal effect; effect on thermal stability of TEAD1 C359S mutant (TEAD1 C359S): minimal effect; TEAD reporter activity [9]: significant reduction; effect on thermal stability of wild-type TEAD1 (widetype TEAD1): minimal effect; inhibition of TEAD1 palmitoylation (TEAD1-YBD): selectively inhibited; selectivity over other TEAD isoforms ([6]; TEAD3 versus other TEAD isoforms, ABPP assays): 100 fold; IC50 [10]: ~18.5 µM; IC50 (GAL4-TEAD3): 1.15 µM
3 |  |  |  | potent inhibition | C=CC(=O)N1CCN(CCCOCc2ccccc2)CC1 [DC-TEAD3in02, 1-(4-(3-(Benzyloxy)propyl)piperazin-1-yl)prop-2-en-1-one] |  |  |  |  |  | 

Second part, the compound before the results:

Row | Structure (SMILES) | ectopic or tumorous growth (juvenile zebrafish) | inhibition of TEAD4 palmitoylation (TEAD4) | inhibition of TEAD2 palmitoylation (TEAD2) | inhibition of TEAD3 palmitoylation [6] | thermal stability / soluble fraction of TEAD3 in intact cells (TEAD3 [2]) | effect on thermal stability of TEAD3 C371A mutant (TEAD3-YBD C371A mutant) | body growth rate (juvenile zebrafish; vs DMSO) | body length (juvenile zebrafish; vs DMSO) | growth rate of the caudal fin (juvenile zebrafish; vs DMSO) | also measured
4 | O=C(O)c1ccccc1Nc1cccc(C(F)(F)F)c1 [flufenamic acid] |  |  |  |  |  |  |  |  |  | effect on TEAD‒YAP interaction (TEAD‒YAP interaction [1]): minimal effect
5 | CCC(=O)N1CCC(CCOc2ccccc2)CC1 [DC-TEADin1072-N1, 1-(4-(2-Phenoxyethyl)piperidin-1-yl)propan-1-one] |  |  |  | minimal inhibition |  |  |  |  |  | 
6 | C=CC(=O)N1CCC(O)(CCCOCc2ccccc2)CC1 [DC-TEAD3in01, 1-(4-(3-(Benzyloxy)propyl)-4-hydroxypiperidin-1-yl)prop-2-en-1-one] |  |  |  | potent inhibition |  |  |  |  |  | 
